For experiment [1], the target named is T1, Potassium voltage-gated channel subfamily KQT member 2 (Homo sapiens, UniProt O43526). Briefly: Activation of human Kv7.2 expressed in CHO cells assessed as increase in current amplitude at 10 uM measured at holding potential of 0 mV by whole cell patch clamp electrophysiology assay relative to control. The format is cell-based. An outline of the steps: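 Transiently transfected CHO cells expressing human Kv7.2, whole-cell patch clamp at 20–22°C in HEPES-buffered saline pH 7.4. Cells held at −80 mV and ramped −80 to +20 mV over 3 s, before and during 10 μM drug. Ramp current at 0 mV taken as drug/control ratio; mean ± SEM of ≥3 cells, ≥2 transfections.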
T1 sequence (O43526 whole entry): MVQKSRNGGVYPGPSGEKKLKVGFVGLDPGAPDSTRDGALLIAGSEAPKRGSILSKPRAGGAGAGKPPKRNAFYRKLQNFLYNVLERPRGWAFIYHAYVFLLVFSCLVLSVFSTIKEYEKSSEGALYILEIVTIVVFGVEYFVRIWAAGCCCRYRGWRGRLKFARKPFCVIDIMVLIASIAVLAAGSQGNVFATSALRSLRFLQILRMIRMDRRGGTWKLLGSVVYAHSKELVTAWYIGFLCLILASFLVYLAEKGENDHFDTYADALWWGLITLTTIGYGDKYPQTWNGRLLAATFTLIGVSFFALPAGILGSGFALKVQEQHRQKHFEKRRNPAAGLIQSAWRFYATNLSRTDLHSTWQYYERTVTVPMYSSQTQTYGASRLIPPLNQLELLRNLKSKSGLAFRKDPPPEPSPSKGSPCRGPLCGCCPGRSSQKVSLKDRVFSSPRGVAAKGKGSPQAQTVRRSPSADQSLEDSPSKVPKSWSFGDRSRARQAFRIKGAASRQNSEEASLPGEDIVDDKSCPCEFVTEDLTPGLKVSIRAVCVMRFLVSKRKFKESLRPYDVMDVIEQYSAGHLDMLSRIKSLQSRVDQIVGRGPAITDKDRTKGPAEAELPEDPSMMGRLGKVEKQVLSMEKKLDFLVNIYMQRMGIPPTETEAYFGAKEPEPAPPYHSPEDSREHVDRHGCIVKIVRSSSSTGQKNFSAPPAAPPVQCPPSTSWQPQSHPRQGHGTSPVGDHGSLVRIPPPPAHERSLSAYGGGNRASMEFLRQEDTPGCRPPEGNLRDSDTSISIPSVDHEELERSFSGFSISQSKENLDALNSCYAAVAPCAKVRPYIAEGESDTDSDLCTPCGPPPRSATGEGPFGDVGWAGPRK

Experiment [2] concerns the target T1, Potassium voltage-gated channel subfamily KQT member 2. In words: Activation of human Kv7.2 expressed in CHO cells assessed as increase in current amplitude at 10 uM measured at holding potential of -40 mV by whole cell patch clamp electrophysiology assay relative to control. It counts as cell-based. An outline of the steps:
(§1)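 CHO cells transiently co-transfected (Lipofectamine 2000, 4 μg total cDNA, EGFP marker) with human channel cDNA in pcDNA3.1, recorded 24 h later. Whole-cell patch clamp at 20–22°C, 3–5 MΩ pipettes, perfused extracellular solution pH 7.4. Held at −80 mV; 3-s ramps −80 to +20 mV ± 10 μM drug. Current at −40 mV with vs without drug expressed as ratio; ≥3 cells from ≥2 transfections, mean ± SEM.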

For experiment [3], the system named is Potassium voltage-gated channel subfamily KQT member 2 (Homo sapiens), O43526 [W236L]. In words: Activation of human Kv7.2 W236L mutant expressed in CHO cells assessed as channel current amplitude at 10 uM measured at holding potential of -40 mV by whole cell patch clamp electrophysiology assay. The format is cell-based. An outline of the steps:
as §1
(Patch clamp records ionic current or voltage across a cell membrane.)

Experiment [4] relates to Potassium voltage-gated channel subfamily KQT member 2 (Homo sapiens), O43526 [F168L]. Briefly: Activation of ICA-insensitive human Kv7.2 F168L mutant expressed in CHO cells assessed as increase in channel current amplitude at 10 uM measured at holding potential of -40 mV by whole cell patch clamp electrophysiology assay. The format is cell-based. An outline of the steps:
as §1

A short description of experiment [5]: Photostability of compound in pH 7.4 buffer assessed as compound degradation at 100 ug/ml incubated for 6 hrs under natural solar light-irradiation by HPLC analysis relative to control. An outline of the steps:
(§2)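 DMSO solutions diluted in pH 7.4 buffer, held in 1 cm quartz cells and exposed to natural daylight. Light-shielded controls kept at 37°C in foil. Aliquots drawn at set intervals and parent compound loss measured by UHPLC: C18 column, 0.1% TFA water/acetonitrile gradient, 45°C, detection at 254 nm.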

Experiment [6] in a line: Photostability of compound in pH 7.4 buffer assessed as compound degradation at 100 ug/ml incubated for 2 hrs under natural solar light-irradiation by HPLC analysis relative to control. An outline of the steps: as §2
A short description of experiment [7]: Photostability of compound in pH 7.4 buffer assessed as compound degradation at 100 ug/ml incubated for 4 hrs under natural solar light-irradiation by HPLC analysis relative to control. An outline of the steps:
as §2

Calls of active or inactive are those of the source. The calls are words filed in the database; no cut-off is given here.

Potassium voltage-gated channel subfamily KQT member 2 (Homo sapiens), O43526 [F168L], sequence (O43526 whole entry F168L): as the sequence (O43526 whole entry) above, with F168L counted along it
Potassium voltage-gated channel subfamily KQT member 2 (Homo sapiens), O43526 [W236L], sequence (O43526 whole entry W236L): as the sequence (O43526 whole entry) above, with W236L counted along it

`O=S(=O)(Nc1ccc2c(ccn2Cc2ccc(C(F)(F)F)cc2)c1)C1CCCCC1`: the result in experiment [1] and in experiment [2] was inactive.

For `CCOC(=O)Nc1ccc(NCc2ccc(F)cc2)nc1N`, the outcome in experiment [1] and in experiment [2] was Active.

`COc1ccc(Cn2ccc3cc(NS(=O)(=O)C4CCCCC4)ccc32)cc1`: the result in experiment [1] and in experiment [2] was inactive.

Take `O=S(=O)(Nc1ccc2c(c1)CCN2Cc1ccc(F)c(F)c1)C1CCCCC1`: the result in experiment [1] and in experiment [2] was inactive.

As to `CCCCCCC(=O)Nc1ccc2c(c1)CCCC2Cc1ccc(C(F)(F)F)cc1` (racemic), the result in experiment [1] and in experiment [2] was inactive.

As for `CCCCS(=O)(=O)Nc1ccc2c(c1)CCN2Cc1ccc(F)cc1`, the result in experiment [1] and in experiment [2] was inactive.

As to `O=C(Cc1ccc(Cl)cc1)N1CCc2cc(NS(=O)(=O)C3CCCCC3)ccc21`, the result in experiment [1] and in experiment [2] was inactive.

On to `CCCCCCC(=O)Nc1ccc2c(ccn2Cc2ccc(O)cc2)c1`, for which the result in experiment [1] and in experiment [2] was inactive.

Regarding `CCCCCCC(=O)Nc1ccc2c(c1)CCC/C2=C/c1ccc(C(F)(F)F)cc1`, the result in experiment [1] and in experiment [2] was inactive.

Turning to `CCCCCCCCCCCCCCCC(=O)Nc1ccc2c(ccn2Cc2ccc(C(F)(F)F)cc2)c1`, the result in experiment [1] and in experiment [2] was inactive.

With `CCCCCCS(=O)(=O)Nc1ccc2c(c1)CCN2Cc1ccc(F)cc1`, the outcome in experiment [1] and in experiment [2] was inactive.

Regarding `O=S(=O)(Nc1ccc2c(c1)CCN2Cc1ccc(F)cc1)c1ccccc1`, the outcome in experiment [1] and in experiment [2] was inactive.

For `CCOC(=O)Nc1ccc2c(c1)CCN2Cc1ccc(F)cc1`, the outcome in experiment [1] and in experiment [2] was inactive.

`CC1CC(C)CN(S(=O)(=O)Nc2ccc3c(c2)CCN3Cc2ccc(F)cc2)C1` (stereo unspecified): the outcome in experiment [1] and in experiment [2] was inactive.

Regarding `CC(C)[C@H]1CC[C@H](C)C[C@@H]1OC(=O)Nc1ccc2c(c1)CCN2Cc1ccc(F)cc1`, the outcome in experiment [1] and in experiment [2] was inactive.

Consider `CC(C)(C)CNC(=N)Nc1ccc2c(c1)CCN2Cc1ccc(F)cc1`, for which the result in experiment [1] and in experiment [2] was inactive.

`CC(=O)Nc1ccc2c(c1)CCN2Cc1ccc(F)cc1`: the outcome in experiment [1] and in experiment [2] was inactive.

Regarding `CC(C)(C)CNC(=O)Nc1ccc2c(c1)CCN2Cc1ccc(F)cc1`, the result in experiment [1] and in experiment [2] was inactive.

Turning to `CCCCN(C)CC(=O)Nc1ccc2c(ccn2Cc2ccc(C(F)(F)F)cc2)c1`, the result in experiment [1] and in experiment [2] was inactive.

In the case of `CC(C)CS(=O)(=O)Nc1ccc2c(c1)CCN2Cc1ccc(F)cc1`, the outcome in experiment [1] and in experiment [2] was inactive.

In the case of `COc1ccc(CN2c3ccc(NS(=O)(=O)C4CCCCC4)cc3CC2C)cc1` (racemic), the outcome in experiment [1] and in experiment [2] was inactive.

Take `O=C(Nc1ccc2c(c1)CCN2Cc1ccc(F)cc1)NC1CCCCC1`: the outcome in experiment [1] and in experiment [2] was inactive.

Turning to `CC1(C)[C@@H]2CC[C@@]1(CS(=O)(=O)Nc1ccc3c(c1)CCN3Cc1ccc(F)cc1)C(=O)C2`, the result in experiment [1] and in experiment [2] was inactive.

Regarding `CCCCNCC(=O)Nc1ccc2c(ccn2Cc2ccc(C(F)(F)F)cc2)c1`, the result in experiment [1] and in experiment [2] was inactive.

Regarding `CCCCCCC(=O)Nc1ccc2c(ccn2Cc2ccc(OCOC)cc2)c1`, the outcome in experiment [1] and in experiment [2] was inactive.

For the compound `O=S(=O)(Nc1ccc2c(c1)CCN2Cc1ccc(C(F)(F)F)cc1)C1CCCCC1`, the outcome in experiment [1] and in experiment [2] was inactive.

`CCCCCCC(=O)Nc1ccc2c(c1)CCC/C2=C\c1ccc(C(F)(F)F)cc1`: the outcome in experiment [1] and in experiment [2] was inactive.

For `O=[N+]([O-])c1cc(Br)ccc1CN1CCc2cc(NS(=O)(=O)C3CCCCC3)ccc21`, the outcome in experiment [1] was Active. Besides, the result in experiment [2] was inactive.

With `O=S(=O)(Nc1ccc2c(c1)CCN2Cc1ccc(C(F)(F)F)cc1C(F)(F)F)C1CCCCC1`, the outcome in experiment [1] and in experiment [2] was inactive.

With `CC1(C)[C@H]2CC[C@]1(CS(=O)(=O)Nc1ccc3c(c1)CCN3Cc1ccc(F)cc1)C(=O)C2`, the outcome in experiment [1] and in experiment [2] was inactive.

For `O=S(=O)(CCC1CCCCC1)Nc1ccc2c(ccn2Cc2ccc(F)cc2)c1`, the result in experiment [1] and in experiment [2] was inactive.

On to `O=S(=O)(Nc1ccc2c(c1)CCN2Cc1ccc(F)cc1)N1CCCCCC1`, for which the outcome in experiment [1] and in experiment [2] was inactive.

With `O=S(=O)(Nc1ccc2c(c1)CCN2CCc1ccc(F)cc1)C1CCCCC1`, the result in experiment [1] and in experiment [2] was inactive.

As for `O=C(c1ccc(F)cc1)N1CCc2cc(NS(=O)(=O)C3CCCCC3)ccc21`, the result in experiment [1] and in experiment [2] was inactive.

Regarding `O=C(CC1CCCCC1)Nc1ccc2c(c1)CCN2Cc1ccc(F)cc1`, the result in experiment [1] and in experiment [2] was inactive.

`O=C(Nc1ccc(Cl)nc1)c1ccc(F)c(F)c1`: the outcome in experiment [1], in experiment [2] and in experiment [3] was Active. Besides, the result in experiment [4] was inactive.

For `COc1ccc(CN2CCc3cc(NS(=O)(=O)C4CCCCC4)ccc32)cc1`, the result in experiment [1] was Active. The outcome in experiment [2] was inactive. The figures for the Drug degradation in experiment [5], in experiment [6] and in experiment [7] were above 99%, 37.5% and 84.7%, respectively.

In the case of `O=S(=O)(Nc1ccc2c(ccn2Cc2ccc(F)cc2)c1)C1CCCCC1`, in experiment [1], the result was Active. For the same compound, the outcome in experiment [2] was inactive. Also, the values for the Drug degradation in experiment [5], in experiment [6] and in experiment [7] were 23.1%, 6.46% and 15.8%, respectively.

On to `O=S(=O)(Nc1ccc2c(c1)CCN2Cc1ccc(F)cc1F)C1CCCCC1`, for which, in experiment [1], the result was Active. Besides, in experiment [2], the result was inactive. For the same compound, the Drug degradation in experiment [5] is above 99%; in experiment [6], 33.5%; in experiment [7] it was 81.7%.

`O=C(Nc1ccc2c(c1)CCN2Cc1ccc(F)cc1)C1CCCCC1`: the outcome in experiment [1] and in experiment [2] was inactive.

The values are drawn from ChEMBL document CHEMBL4402547, “Synthesis and Pharmacological Characterization of Conformationally Restricted Retigabine Analogues as Novel Neuronal Kv7 Channel Activators” (J Med Chem, 2020).
